Rpn11 block: Rpn11 (human) deubiquitinase inhibition | O00487 | human 26S proteasome, Ub4-pepOG fluorescence polarization; 20S core pre-blocked with epoxomicin | inhibition, % at 20 µM | hit rate 0.59% among 360,000 | AID 588493;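 active = inhibition at 20 µM, scaled to each plate's controls, above about 33%, limit read from the data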
HNF4A DNA FP: change in binding of human HNF4 alpha to DNA. P41235. HNF4a-FITC DNA binding, fluorescence polarization, 1 h. activity change, % at 10 µM. hit rate 0.3% among 360,000. AID 1224865; in the data active = activity change above about 30%, passing the limit was not always enough
CSN inh: blocks human CSN-mediated cullin deneddylation. inhibition, % at 12.5 µM. Purified CSN, SCF-Nedd8-OG deneddylation, fluorescence polarization. hit rate 0.38% among 360,000. AID 651999;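 active = pattern-corrected inhibition above about 35%, with an unprinted fluorescence ratio check between 0.5 and 1.5, limit read from the data, passing the limit was not always enough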;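 note: 0% = enzyme with substrate and 100% = substrate without enzyme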
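Material: human Csn5 produced in HEK293T cells; Input: enzyme 0.24 nM; Reagent: SCFSkp2-Nedd8OG substrate at 10 nM final; Dosing: 12.5 µM compound; Incubation: 90 min reaction at room temperature; Detection: fluorescence polarization of the substrate; Evaluation: % inhibition of substrate cleavage by Csn5; Control set: substrate-only high control, full reaction low control.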
Neddylation inh: cullin neddylation inhibition. P61081+Q13564. TR-FRET cullin neddylation, biochemical. inhibition, % at 25 µM. hit rate 0.58% among 360,000; in the data active = inhibition above about 36%
Target sequence (P61081 whole entry, looked up): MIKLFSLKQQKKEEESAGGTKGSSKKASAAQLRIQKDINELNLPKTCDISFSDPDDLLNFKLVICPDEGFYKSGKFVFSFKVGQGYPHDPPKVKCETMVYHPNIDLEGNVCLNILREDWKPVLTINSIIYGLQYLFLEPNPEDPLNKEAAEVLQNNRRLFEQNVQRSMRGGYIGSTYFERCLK
Target sequence (Q13564 whole entry, looked up): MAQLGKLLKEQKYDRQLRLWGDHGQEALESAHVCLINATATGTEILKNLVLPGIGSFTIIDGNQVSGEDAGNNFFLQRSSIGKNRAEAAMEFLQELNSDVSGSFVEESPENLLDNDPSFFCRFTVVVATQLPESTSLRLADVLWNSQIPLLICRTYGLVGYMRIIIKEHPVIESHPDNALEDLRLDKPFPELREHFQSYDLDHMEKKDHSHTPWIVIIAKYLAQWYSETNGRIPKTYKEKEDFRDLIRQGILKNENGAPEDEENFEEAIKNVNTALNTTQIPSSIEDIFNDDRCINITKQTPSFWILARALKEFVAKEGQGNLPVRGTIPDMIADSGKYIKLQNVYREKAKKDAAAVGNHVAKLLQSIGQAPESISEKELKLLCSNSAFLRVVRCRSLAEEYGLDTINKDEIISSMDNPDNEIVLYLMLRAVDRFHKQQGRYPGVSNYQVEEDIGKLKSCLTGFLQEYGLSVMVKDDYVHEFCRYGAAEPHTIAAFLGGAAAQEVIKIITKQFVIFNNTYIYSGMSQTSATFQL
Rin1-Abl PPI inh: inhibitors of human Rin1-Abl protein interaction; P00519+Q13671; TR-FRET Rin1/Abl binding, biochemical; inhibition, % at 7.35 µM; hit rate 0.4% among 360,000; AID 588664; in the data active = inhibition above about 5%, passing the limit was not always enough
TPT1 inhibitor: C. albicans TPT1 enzyme inhibition | recombinant caTPT1, FP RNA substrate dephosphorylation | inhibition, % at 5 µM | hit rate 0.81% among 300,000 | AID 1962;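 active = inhibition above the mean of all tested compounds plus 3 SD, set per screening campaign, cut at about 24% in these data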;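 note: plate controls were DMSO alone for no effect and ferristatin control at 100 nM for full effect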
Numbers without * were called inactive. This is a sample that favours compounds with a hit; in the whole collection about 2.4% have one here.

Results for COC(=O)c1ccccc1NC(=O)CSc1ncn[nH]1 ?
Rpn11 block: 7; HNF4A DNA FP: 2; CSN inh: 3; Neddylation inh: 4; Rin1-Abl PPI inh: -1; TPT1 inhibitor: -3

How did c1ccc(-c2nnc(-c3ccco3)o2)cc1 do in these assays?
Rpn11 block: 1; HNF4A DNA FP: 3; CSN inh: -1; Neddylation inh: 42*; Rin1-Abl PPI inh: -1; TPT1 inhibitor: -2

What do the screens show for `Cn1cc(-c2coc3c(C(=O)NCc4cccnc4)cccc23)cn1`?
Rpn11 block: -3; HNF4A DNA FP: -4; CSN inh: 2; Neddylation inh: 8; Rin1-Abl PPI inh: 1

What do the screens show for `CCOC(=O)c1cc2c(=O)n3ccccc3nc2n(Cc2ccc(Cl)cc2)c1=N`?
HNF4A DNA FP: 17; CSN inh: 42*; Neddylation inh: 21; Rin1-Abl PPI inh: 0

What do the screens show for `COc1ccc(Cc2nc3ccccc3n2CC(=O)N/N=C/c2ccc(C)cc2O)cc1OC`?
Rpn11 block: 21; HNF4A DNA FP: 39*; CSN inh: 60*; Neddylation inh: 23; Rin1-Abl PPI inh: -2; TPT1 inhibitor: -2

How did Cc1cc(C)cc(NC(=O)Cn2nnc(C(=O)NCCc3ccccc3)c2N)c1 do in these assays?
Rpn11 block: 26; HNF4A DNA FP: -1; CSN inh: 37*; Neddylation inh: 6; Rin1-Abl PPI inh: 4; TPT1 inhibitor: 1

Results for C=CCNC(=O)c1cccc2c1C(=O)c1ccc(N3CCCC3)cc1S2(=O)=O ?
HNF4A DNA FP: 65; CSN inh: 36*; Neddylation inh: -78; Rin1-Abl PPI inh: -11

What do the screens show for `Cc1cc(C)cc(-n2nnnc2-c2cn(C)nc2C(F)(F)F)c1`?
Rpn11 block: 4; HNF4A DNA FP: 2; CSN inh: 5; Neddylation inh: 4; Rin1-Abl PPI inh: 7.5*; TPT1 inhibitor: -6

How did Cc1cc(C)nc(N/N=C/C2=C(O)CC(c3ccc(F)cc3)CC2=O)n1 (configuration not stated) do in these assays?
Rpn11 block: 36; HNF4A DNA FP: 3; CSN inh: 1; Neddylation inh: 7; Rin1-Abl PPI inh: -1; TPT1 inhibitor: 1

How did CCOC(=O)c1sc2cc([N+](=O)[O-])cc(SCCO)c2c1N do in these assays?
Rpn11 block: 1; HNF4A DNA FP: 4; CSN inh: -4; Neddylation inh: -20; Rin1-Abl PPI inh: 1; TPT1 inhibitor: 9

How did O=C(CSc1nnc(CNC(=O)c2ccccc2F)o1)NCc1ccco1 do in these assays?
Rpn11 block: -1; HNF4A DNA FP: 8; CSN inh: 40*; Neddylation inh: -2; Rin1-Abl PPI inh: 0; TPT1 inhibitor: -1

What do the screens show for `CCCC(=O)NC(c1ccc(C(C)C)cc1)c1ccc2cccnc2c1O` (configuration not stated)?
Rpn11 block: 10; HNF4A DNA FP: -2; CSN inh: 2; Neddylation inh: 10; Rin1-Abl PPI inh: 1; TPT1 inhibitor: -1

What do the screens show for `COC(=O)C1=C(C)NC(C)=C(C(=O)OC)C1c1ccc(-c2cc(Cl)ccc2Cl)o1`?
Rpn11 block: 14; HNF4A DNA FP: 3; CSN inh: 2; Rin1-Abl PPI inh: 0; TPT1 inhibitor: 5

Results for CCOC(=O)C(=Cc1ccc(-c2ccsc2C(=O)OC)o1)C(=O)OCC ?
Rpn11 block: 7; HNF4A DNA FP: 5; CSN inh: 118*; Rin1-Abl PPI inh: -3; TPT1 inhibitor: 1

Results for CC1(C(=O)Nc2cccc3c2CCCC3)CCN1C(=O)Cc1ccccc1Cl (configuration not stated) ?
Rpn11 block: 5; HNF4A DNA FP: -3; CSN inh: 5; Neddylation inh: 5; Rin1-Abl PPI inh: 2

What do the screens show for `COc1ccc(CNC(=O)c2cccc(N3CCCC3=O)c2)cc1`?
Rpn11 block: 2; HNF4A DNA FP: 0; CSN inh: 2; Neddylation inh: 10; Rin1-Abl PPI inh: 1; TPT1 inhibitor: -3

What do the screens show for `Cc1nnc(SCC(=O)Nc2ccc3c(c2)OCCO3)n1CC1CCCO1` (configuration not stated)?
Rpn11 block: -6; HNF4A DNA FP: -5; CSN inh: 2; Neddylation inh: -3; Rin1-Abl PPI inh: 0; TPT1 inhibitor: -4

How did Cc1ccnc(N2C(=O)c3cccc4c([N+](=O)[O-])ccc(c34)C2=O)c1 do in these assays?
Rpn11 block: -79; HNF4A DNA FP: -38; CSN inh: -25; Neddylation inh: 45*; Rin1-Abl PPI inh: -12; TPT1 inhibitor: -34

How did COc1ccc(/C(O)=C/c2nc3ccc(C(=O)NCCc4cccc(C)c4)cc3[nH]c2=O)cc1OC do in these assays?
HNF4A DNA FP: 44*; CSN inh: 2; Neddylation inh: 21; Rin1-Abl PPI inh: -1; TPT1 inhibitor: 67*

Results for CC(C)C[C@H]1CN([C@@H](Cc2ccccc2)CN2CCC[C@@H]2CN2C(=O)C(=O)NC[C@@H]2Cc2ccc(O)cc2)C(=O)C(=O)N1CC1CCCCCC1 ?
Rpn11 block: 9; HNF4A DNA FP: 2; CSN inh: 37*; Neddylation inh: 0; Rin1-Abl PPI inh: 3

What do the screens show for `COc1cccc(/C=C2\SC(=S)N(CCCC(=O)Nc3cccc(C(=O)O)c3)C2=O)c1`?
Rpn11 block: -4; HNF4A DNA FP: 0; CSN inh: 1; Neddylation inh: -26; Rin1-Abl PPI inh: -4

What do the screens show for `Clc1ccc(-n2ncc3c(N4CCCCCC4)ncnc32)cc1`?
Rpn11 block: 5; HNF4A DNA FP: -2; CSN inh: -2; Neddylation inh: -12; Rin1-Abl PPI inh: 2; TPT1 inhibitor: -2

Results for CCOC(=O)/C(=C/c1ccc(OC(=O)c2ccncc2)cc1)C(C)=O ?
Rpn11 block: -1; HNF4A DNA FP: -2; CSN inh: 36*; Neddylation inh: 0; Rin1-Abl PPI inh: 2; TPT1 inhibitor: 2

How did CC1=CCC2C(=O)N(c3cccc(C(=O)Nc4ccccc4Cl)c3)C(=O)C2C1 (configuration not stated) do in these assays?
Rpn11 block: 0; HNF4A DNA FP: 0; CSN inh: -1; Neddylation inh: 2; Rin1-Abl PPI inh: 2; TPT1 inhibitor: -3

What do the screens show for `COc1cccc(C2(O)CCN(C(=O)C(C)C)CC2)c1`?
Rpn11 block: 3; HNF4A DNA FP: -2; CSN inh: 4; Neddylation inh: 0; Rin1-Abl PPI inh: -3; TPT1 inhibitor: -3

What do the screens show for `CN(C)c1ccc(/C=C/C(O)=C2/C(=O)N(C)C3(C)CC2c2ccccc2O3)cc1` (configuration not stated)?
TPT1 inhibitor: 188*

How did COCCCN1C(=O)C(CC(=O)NCc2cccc3ccccc23)CC(C(=O)N2CCCCCC2)=C1C (configuration not stated) do in these assays?
HNF4A DNA FP: 5; CSN inh: -2; Neddylation inh: 2

How did Cc1ccc(S(=O)(=O)c2cc3c(=O)n4ccccc4nc3n(Cc3ccco3)c2=N)cc1 do in these assays?
Rpn11 block: -2; HNF4A DNA FP: -26; CSN inh: 38*; Rin1-Abl PPI inh: -8; TPT1 inhibitor: 24
